Source: ChEMBL document CHEMBL3124842, “Design, synthesis and evaluation of the antidepressant and anticonvulsant activities of triazole-containing quinolinones” (Eur J Med Chem, 2014)
Active and inactive are the calls of the source. No cut-off for these calls is given here.

Assays:
Mus musculus [1] = assay: Antidepressant activity in KunMing mouse assessed as immobility time at 50 mg/kg, ip by forced swimming test; assay type: functional; settings: route intraperitoneal
In short: (§1)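 Compounds in DMSO given i.p. to mice, n = 8 per group. Dose was 50 mg/kg, or 10, 25 and 50 mg/kg in the dose-response study. After 30 min each mouse was placed in a water-filled cylinder (water 18 cm deep, 23–25 °C). Immobility (upright floating, only slight movements) was timed over the last 4 min of 6 min. %DID = (A − B)/A × 100, where A is control immobility and B is test immobility. Mean ± SEM; ANOVA with Dunnett's test versus control.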

Mus musculus [2] = assay: Antidepressant activity in KunMing mouse assessed as decrease in immobility time at 50 mg/kg, ip by forced swimming test relative to control; assay type: functional; design: scale not given: the % may be the effect or the level left; settings: route intraperitoneal; in short: as §1
Mus musculus [3] = assay: Anticonvulsant activity in KunMing mouse assessed as protection against maximal electroshock-induced seizures at 300 mg/kg, ip after 4 hrs; assay type: functional, organism-based; design: dose 300 mg/kg
In short: (§2)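 Mice (22 ± 2 g) given compounds in DMSO i.p. at 30, 100 and 300 mg/kg; seizures elicited by electroshock via ear stimulation. Protection = abolition of hind limb tonic extension, read at 0.5 and 4 h after injection. Value is the minimal dose active in half or more of the mice; 300 mg/kg was the top dose.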

Mus musculus [4] = assay: Neurotoxicity in ip dosed KunMing mouse assessed as motor impairment after 4 hrs by rotarod test; assay type: toxicity, organism-based; settings: in vivo
In short: (§3)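 Mice were trained on a 3.2 cm diameter rotarod turning at 10 rpm, then given compounds in DMSO i.p. at 30, 100 or 300 mg/kg. Neurotoxicity = failure to stay on the rod for at least 1 min in each trial, checked at 0.5 and 4 h. Value is the minimal dose toxic in half or more of the mice.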

Mus musculus [5] = assay: Anticonvulsant activity in KunMing mouse assessed as protection against maximal electroshock-induced seizures at 300 mg/kg, ip after 0.5 hrs; assay type: functional, organism-based; design: dose 300 mg/kg; in short: as §2
Mus musculus [6] = assay: Neurotoxicity in KunMing mouse assessed as motor impairment at 300 mg/kg, ip after 0.5 hrs by rotarod test; assay type: toxicity, organism-based; design: dose 300 mg/kg, route intraperitoneal; settings: in vivo; in short: as §3
Mus musculus [7] = assay: Neurotoxicity in KunMing mouse at 50 mg/kg, ip; assay type: toxicity, organism-based; design: dose 50 mg/kg, route intraperitoneal; settings: in vivo
Mus musculus [8] = assay: Neurotoxicity in KunMing mouse assessed as motor impairment at 300 mg/kg, ip after 4 hrs by rotarod test; assay type: toxicity, organism-based; design: dose 300 mg/kg, route intraperitoneal; settings: in vivo; in short: as §3
Mus musculus [9] = assay: Anticonvulsant activity in ip dosed KunMing mouse assessed as protection against maximal electroshock-induced seizures after 4 hrs; assay type: functional; settings: read-out: MED; in short: as §2
Mus musculus [10] = assay: Anticonvulsant activity in ip dosed KunMing mouse assessed as protection against maximal electroshock-induced seizures after 0.5 hrs; assay type: functional; settings: read-out: MED; in short: as §2
Mus musculus [11] = assay: Antidepressant activity in KunMing mouse at 50 mg/kg, ip by tail suspension test; assay type: functional, organism-based; design: dose 50 mg/kg
In short: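 Male KunMing mice (22 ± 2 g, n = 8 per group), dosed i.p. at 50 mg/kg from a dimethylsulfoxide solution. Each mouse was hung by the tail above the floor with adhesive tape about 1-2 cm from the tail tip. Immobility, meaning completely motionless and hanging passively, was timed over the last 6 min of a 7 min session. Read-out was mean ± SEM, compared with control by ANOVA followed by Dunnett's test.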

Mus musculus [12] = assay: Neurotoxicity in ip dosed KunMing mouse assessed as motor impairment after 0.5 hrs by rotarod test; assay type: toxicity, organism-based; settings: in vivo; in short: as §3
Mus musculus [13] = assay: Anticonvulsant activity in KunMing mouse assessed as protection against maximal electroshock-induced seizures at 100 mg/kg, ip after 0.5 hrs relative to control; assay type: functional; settings: route intraperitoneal; in short: as §2
Mus musculus [14] = assay: Toxicity in KunMing mouse assessed as effect on grooming at 50 mg/kg, ip by open-field test; assay type: organism-based; design: dose 50 mg/kg, route intraperitoneal; settings: in vivo
In short: (§4)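 Mice (22 ± 2 g) given 50 mg/kg i.p. in DMSO; tested 30 min later in an open field, placed at the centre. Counts were taken of locomotion (line crossings), rearing (standing on hind legs) and grooming. Mean ± SEM; ANOVA with Bonferroni's test versus control.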

Mus musculus [15] = assay: Antidepressant activity in ip dosed KunMing mouse assessed as decrease in immobility time by forced swimming test; assay type: functional, organism-based; in short: as §1
Mus musculus [16] = assay: Toxicity in KunMing mouse assessed as effect on rearing at 50 mg/kg, ip by open-field test; assay type: organism-based; design: dose 50 mg/kg, route intraperitoneal; settings: in vivo; in short: as §4
Mus musculus [17] = assay: Antidepressant activity in KunMing mouse assessed as decrease in immobility time at 10 mg/kg, ip by forced swimming test; assay type: functional, organism-based; design: dose 10 mg/kg; in short: as §1
Mus musculus [18] = assay: Antidepressant activity in KunMing mouse assessed as decrease in immobility time at 25 to 50 mg/kg, ip by forced swimming test; assay type: functional, organism-based; in short: as §1
Mus musculus [19] = assay: Toxicity in KunMing mouse assessed as effect on locomotion at 50 mg/kg, ip by open-field test; assay type: organism-based; design: dose 50 mg/kg, route intraperitoneal; settings: in vivo; in short: as §4

| Structure (SMILES) | Time (Mus musculus [1]) [s] | Activity (Mus musculus [2]) [%] | Activity (Mus musculus [3]) | MTC (Mus musculus [4]) [mg/kg] | Activity (Mus musculus [5]) | Activity (Mus musculus [6]) | Activity (Mus musculus [7]) | Activity (Mus musculus [8]) | minimal effective dose (Mus musculus [9]) [mg/kg] | minimal effective dose (Mus musculus [10]) [mg/kg] | Activity (Mus musculus [11]) | MTC (Mus musculus [12]) [mg/kg] | Activity (Mus musculus [13]) [%] | Activity (Mus musculus [14]) | Activity (Mus musculus [15]) | Activity (Mus musculus [16]) | Activity (Mus musculus [17]) | Activity (Mus musculus [18]) | Activity (Mus musculus [19]) |
| --- | --- | --- | --- | --- | --- | --- | --- | --- | --- | --- | --- | --- | --- | --- | --- | --- | --- | --- | --- |
| CCCN1C(=O)CCc2cc(-n3cnnc3)ccc21 | 123.6 | 5.3 | inactive | 300 | inactive | Non-toxic | Non-toxic |  |  |  |  |  |  |  |  |  |  |  |  |
| O=C1CCc2cc(-n3cnnc3)ccc2N1Cc1ccc(Cl)cc1 | 36.1 | 72.3 | inactive |  | inactive | Non-toxic | Non-toxic | Non-toxic |  |  |  |  |  |  |  |  |  |  |  |
| O=C1CCc2cc(-n3cnnc3)ccc2N1Cc1c(Cl)cccc1Cl | 111 | 15.7 | inactive |  | inactive | Non-toxic | Non-toxic | Non-toxic |  |  |  |  |  |  |  |  |  |  |  |
| CCCCCCCCCCN1C(=O)CCc2cc(-n3cnnc3)ccc21 | 101 | 22.6 | inactive |  | inactive | Non-toxic | Non-toxic | Non-toxic |  |  |  |  |  |  |  |  |  |  |  |
| CCCCCCCCN1C(=O)CCc2cc(-n3cnnc3)ccc21 | 83.3 | 35.8 |  | 300 |  | Non-toxic | Non-toxic |  | 300 | 300 |  |  |  |  |  |  |  |  |  |
| O=C1CCc2cc(-n3cnnc3)ccc2N1Cc1cccc(Cl)c1 | 53.4 | 59.1 |  |  | inactive | Non-toxic | Non-toxic | Non-toxic | 300 |  |  |  |  |  |  |  |  |  |  |
| O=C1CCc2cc(-n3cnnc3)ccc2N1Cc1ccccc1 | 68.1 | 47.8 | inactive |  | inactive | Non-toxic | Non-toxic | Non-toxic |  |  |  |  |  |  |  |  |  |  |  |
| CNCCC(Oc1ccc(C(F)(F)F)cc1)c1ccccc1 (stereo not drawn) [FLUOXETINE] | 65.9 | 49.5 |  |  |  |  |  |  |  |  | Active |  |  |  |  |  |  |  |  |
| O=C1CCc2cc(-n3cnnc3)ccc2N1Cc1cccc(F)c1 | 43 | 67 | inactive |  | inactive | Non-toxic | Non-toxic | Non-toxic |  |  |  |  |  |  |  |  |  |  |  |
| O=C1NC(=O)C(c2ccccc2)(c2ccccc2)N1 [PHENYTOIN] |  |  |  | 100 |  |  |  |  | 100 | 30 |  | 100 |  |  |  |  |  |  |  |
| O=C1CCc2cc(-n3cnnc3)ccc2N1Cc1ccc(Cl)cc1Cl | 105.8 | 18.9 |  |  |  | Non-toxic | Non-toxic | Non-toxic | 300 | 300 |  |  |  |  |  |  |  |  |  |
| COc1ccc(CN2C(=O)CCc3cc(-n4cnnc4)ccc32)cc1 | 121.6 | 6.8 | inactive |  | inactive | Non-toxic | Non-toxic | Non-toxic |  |  |  |  |  |  |  |  |  |  |  |
| O=C1CCc2cc(-n3cnnc3)ccc2N1Cc1ccc(F)cc1 | 71.1 | 45.5 |  |  | inactive | Non-toxic | Non-toxic | Non-toxic | 300 |  |  |  |  |  |  |  |  |  |  |
| CCCCCN1C(=O)CCc2cc(-n3cnnc3)ccc21 | 129.8 | 0.5 | inactive | 300 |  |  | Non-toxic |  |  | 100 |  | 300 | 100 |  |  |  |  |  |  |
| Cc1ccc(CN2C(=O)CCc3cc(-n4cnnc4)ccc32)cc1 | 78.8 | 39.6 | inactive |  | inactive | Non-toxic | Non-toxic | Non-toxic |  |  |  |  |  |  |  |  |  |  |  |
| CCCC(CCC)C(=O)[O-].[Na+] [VALPROATE SODIUM] |  |  | inactive |  |  | Non-toxic |  | Non-toxic |  | 300 |  |  |  |  |  |  |  |  |  |
| CCCCCCCN1C(=O)CCc2cc(-n3cnnc3)ccc21 | 77.9 | 40.3 | inactive | 300 |  |  | Non-toxic |  |  | 300 |  | 300 |  |  |  |  |  |  |  |
| O=C1CCc2cc(-n3cnnc3)ccc2N1Cc1ccccc1Cl | 77.8 | 40.4 |  |  | inactive | Non-toxic | Non-toxic | Non-toxic | 300 |  |  |  |  |  |  |  |  |  |  |
| O=C1CCc2cc(-n3cnnc3)ccc2N1Cc1ccccc1F | 35.6 | 72.7 |  |  | inactive | Non-toxic | Non-toxic | Non-toxic | 300 |  | Active |  |  | Non-toxic | Dose-dependent effect | Non-toxic | inactive | Active | Non-toxic |
| CCCCCCN1C(=O)CCc2cc(-n3cnnc3)ccc21 | 98.5 | 24.5 |  | 300 |  |  | Non-toxic |  | 300 | 100 |  | 300 | 100 |  |  |  |  |  |  |
| CCCCN1C(=O)CCc2cc(-n3cnnc3)ccc21 | 70 | 46.4 | inactive | 300 | inactive | Non-toxic | Non-toxic |  |  |  |  |  |  |  |  |  |  |  |  |
| O=C1CCc2cc(-n3cnnc3)ccc2N1Cc1cccc(C(F)(F)F)c1 | 93.3 | 37.2 |  |  |  | Non-toxic | Non-toxic | Non-toxic | 300 | 300 |  |  |  |  |  |  |  |  |  |
